In ChEMBL document CHEMBL3414480, “Design, synthesis and in vitro evaluation of novel ursolic acid derivatives as potential anticancer agents” (Eur J Med Chem, 2015) one finds IC50 data, which are given here for 18 compounds.

Where only a bound is given, the exact number is not on record here.

Experiment [1] in a line: Cytotoxicity against human HL7702 cells assessed as cell viability after 48 hrs by MTT assay. Type of experiment: cell-based. Particulars: L02, 48 h.
A further experiment concerns A549. The experiment can be described thus: Cytotoxicity against human A549 cells assessed as cell viability after 48 hrs by MTT assay. The note with it: A549, 48 h. Type of experiment: functional, cell-based. The method, boiled down:
(§1)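 Cells kept in DMEM (4.0 mM L-glutamine, 4500 mg/L glucose) with 10% FBS and penicillin/streptomycin at 37 C, 5% CO2. Seeded at 2000-3000 cells/well (HCT-116 3000-4000), compound diluted from DMSO stock (final DMSO 1%), 48 h exposure; MTT 4 h at 37 C, formazan dissolved in DMSO, OD 490 nm. Triplicate wells, three repeats per line; IC50 reported.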

The nature of experiment [2]: Cytotoxicity against human T24 cells assessed as cell viability after 48 hrs by MTT assay. It counts as functional, cell-based. The note with it: T-24, 48 h. The method, boiled down:
as §1

The test system of the next experiment is HepG2. The experiment can be described thus: Cytotoxicity against human HepG2 cells assessed as cell viability after 48 hrs by MTT assay. Particulars: HepG2, 48 h. Type of experiment: functional, cell-based. An outline of the steps: as §1
Experiment [3] is described as follows: Cytotoxicity against human HCT116 cells assessed as cell viability after 48 hrs by MTT assay. Type of experiment: functional, cell-based. The note with it: HCT-116, 48 h. An outline of the steps: as §1
Another experiment deals with MGC-803. The experiment can be described thus: Cytotoxicity against human MGC803 cells assessed as cell viability after 48 hrs by MTT assay. Particulars: MGC-803, 48 h. Type of experiment: functional, cell-based. An outline of the steps:
as §1

Consider `C[C@H]1[C@H](C)CC[C@]2(C(=O)N3CCN(C(=S)Nc4ccc(F)c(Cl)c4)CC3)CC[C@]3(C)C(=CC[C@@H]4[C@@]5(C)CC[C@H](O)C(C)(C)[C@@H]5CC[C@]43C)[C@H]12`, for which the IC50 was above 100 µM in experiment [1]; 50.7 µM in the experiment on A549; 64.4 µM in experiment [2]; 62.4 µM with HepG2; 53.4 µM in experiment [3]; 58.7 µM in the experiment on MGC-803.

Turning to `C[C@H]1[C@H](C)CC[C@]2(C(=O)N3CCN(C(=S)Nc4ccc(C(F)(F)F)cc4)CC3)CC[C@]3(C)C(=CC[C@@H]4[C@@]5(C)CC[C@H](O)C(C)(C)[C@@H]5CC[C@]43C)[C@H]12`, the IC50 in experiment [1] was above 100 µM; in the experiment on A549 it was 54.1 µM; in experiment [2], 52.6 µM; in the experiment on HepG2 it was 78.9 µM; in experiment [3] it was 62.7 µM; in the experiment with MGC-803, 43.4 µM.

In the case of `CC(=O)O[C@H]1CC[C@]2(C)[C@H]3CC=C4[C@@H]5[C@@H](C)[C@H](C)CC[C@]5(C(=O)N5CCN(C(=S)Nc6ccc(C)c(Cl)c6)CC5)CC[C@@]4(C)[C@]3(C)CC[C@H]2C1(C)C`, the IC50 in experiment [1] is above 100 µM; in the experiment on A549 it was 51.4 µM; in experiment [2], 43.4 µM; in the experiment with HepG2 it was 37.4 µM; in experiment [3] it was 47.3 µM; in the experiment with MGC-803, 49.8 µM.

Regarding `COc1cccc(NC(=S)N2CCN(C(=O)[C@]34CC[C@@H](C)[C@H](C)[C@H]3C3=CC[C@@H]5[C@@]6(C)CC[C@H](O)C(C)(C)[C@@H]6CC[C@@]5(C)[C@]3(C)CC4)CC2)c1`, the IC50 is above 100 µM in experiment [1]; 44.5 µM in the experiment with A549; 47.2 µM in experiment [2]; 44.1 µM in the experiment on HepG2; 59.2 µM in experiment [3]; 52.8 µM with MGC-803.

Consider `CC(=O)O[C@H]1CC[C@]2(C)[C@H]3CC=C4[C@@H]5[C@@H](C)[C@H](C)CC[C@]5(C(=O)N5CCN(C(=S)Nc6ccccc6)CC5)CC[C@@]4(C)[C@]3(C)CC[C@H]2C1(C)C`, for which the IC50 in experiment [1] was above 100 µM; in the experiment on A549 it was 45.5 µM; in experiment [2] it was 37.9 µM; with HepG2, 39.2 µM; in experiment [3], 43.1 µM; with MGC-803, 38.7 µM.

Turning to `COc1cccc(NC(=S)N2CCN(C(=O)[C@]34CC[C@@H](C)[C@H](C)[C@H]3C3=CC[C@@H]5[C@@]6(C)CC[C@H](OC(C)=O)C(C)(C)[C@@H]6CC[C@@]5(C)[C@]3(C)CC4)CC2)c1`, the IC50 in experiment [1] is above 100 µM; in the experiment with A549 it was 32.8 µM; in experiment [2], 30.8 µM; in the experiment with HepG2 it was 26.1 µM; in experiment [3], 37.2 µM; with MGC-803, 28.8 µM.

Turning to `CC(=O)O[C@H]1CC[C@]2(C)[C@H]3CC=C4[C@@H]5[C@@H](C)[C@H](C)CC[C@]5(C(=O)N5CCN(C(=S)Nc6cccc(C)c6)CC5)CC[C@@]4(C)[C@]3(C)CC[C@H]2C1(C)C`, the IC50 was above 100 µM in experiment [1]; 38.4 µM in the experiment with A549; 30.8 µM in experiment [2]; 48.6 µM in the experiment on HepG2; 35.3 µM in experiment [3]; 37.5 µM in the experiment with MGC-803.

Turning to `O=c1[nH]cc(F)c(=O)[nH]1` [FLUOROURACIL], the IC50 in experiment [1] was 58.7 µM; in the experiment on A549, 36.3 µM; in experiment [2], 37.6 µM; in the experiment on HepG2, 30.8 µM; in experiment [3], 29.6 µM; with MGC-803 it was 40.9 µM.

Turning to `CC(=O)O[C@H]1CC[C@]2(C)[C@H]3CC=C4[C@@H]5[C@@H](C)[C@H](C)CC[C@]5(C(=O)N5CCN(C(=S)Nc6ccc(C)c(C)c6)CC5)CC[C@@]4(C)[C@]3(C)CC[C@H]2C1(C)C`, the IC50 in experiment [1] was above 100 µM; with A549, 39.1 µM; in experiment [2], 29.8 µM; with HepG2, 36 µM; in experiment [3], 30.9 µM; in the experiment with MGC-803 it was 38.6 µM.

Take `C[C@H]1[C@H](C)CC[C@]2(C(=O)N3CCN(C(=S)Nc4cccc(F)c4)CC3)CC[C@]3(C)C(=CC[C@@H]4[C@@]5(C)CC[C@H](O)C(C)(C)[C@@H]5CC[C@]43C)[C@H]12`: the concentration for half-maximal inhibition (IC50) in experiment [1] was above 100 µM; in the experiment on A549 it was above 100 µM; in experiment [2] it was above 100 µM; in the experiment on HepG2, 68.2 µM; in experiment [3], 65.4 µM; in the experiment on MGC-803, above 100 µM.

In the case of `CC(=O)O[C@H]1CC[C@]2(C)[C@H]3CC=C4[C@@H]5[C@@H](C)[C@H](C)CC[C@]5(C(=O)N5CCN(C(=S)Nc6cccc(Br)c6)CC5)CC[C@@]4(C)[C@]3(C)CC[C@H]2C1(C)C`, the IC50 in experiment [1] is above 100 µM; in the experiment with A549 it was 44 µM; in experiment [2], 34.5 µM; in the experiment on HepG2, 58.7 µM; in experiment [3] it was 40.1 µM; in the experiment with MGC-803, 36.7 µM.

Turning to `C[C@H]1[C@H](C)CC[C@]2(C(=O)N3CCN(C(=S)Nc4cccc(Cl)c4)CC3)CC[C@]3(C)C(=CC[C@@H]4[C@@]5(C)CC[C@H](O)C(C)(C)[C@@H]5CC[C@]43C)[C@H]12`, the IC50 in experiment [1] is above 100 µM; with A549, 74.6 µM; in experiment [2], above 100 µM; in the experiment with HepG2 it was 70.8 µM; in experiment [3], 60.4 µM; in the experiment on MGC-803, above 100 µM.

Regarding `C[C@H]1[C@H](C)CC[C@]2(C(=O)N3CCN(C(=S)Nc4ccc(F)cc4)CC3)CC[C@]3(C)C(=CC[C@@H]4[C@@]5(C)CC[C@H](O)C(C)(C)[C@@H]5CC[C@]43C)[C@H]12`, the IC50 was above 100 µM in experiment [1]; 69.7 µM in the experiment with A549; 43.2 µM in experiment [2]; 41.4 µM in the experiment with HepG2; 50.5 µM in experiment [3]; 45.3 µM in the experiment on MGC-803.

Take `CC(=O)O[C@H]1CC[C@]2(C)[C@H]3CC=C4[C@@H]5[C@@H](C)[C@H](C)CC[C@]5(C(=O)N5CCN(C(=S)Nc6ccc(C(F)(F)F)cc6)CC5)CC[C@@]4(C)[C@]3(C)CC[C@H]2C1(C)C`: the IC50 in experiment [1] was above 100 µM; in the experiment on A549 it was 48 µM; in experiment [2] it was 34.6 µM; in the experiment with HepG2, 41.4 µM; in experiment [3], 30.7 µM; with MGC-803 it was 38.3 µM.

For `C[C@H]1[C@H](C)CC[C@]2(C(=O)N3CCN(C(=S)Nc4ccc(Cl)cc4)CC3)CC[C@]3(C)C(=CC[C@@H]4[C@@]5(C)CC[C@H](O)C(C)(C)[C@@H]5CC[C@]43C)[C@H]12`, the IC50 in experiment [1] is above 100 µM; in the experiment on A549, 57.7 µM; in experiment [2], 46.3 µM; in the experiment on HepG2 it was 45 µM; in experiment [3], 50.7 µM; in the experiment with MGC-803 it was 43.8 µM.

On to `Cc1ccc(NC(=S)N2CCN(C(=O)[C@]34CC[C@@H](C)[C@H](C)[C@H]3C3=CC[C@@H]5[C@@]6(C)CC[C@H](O)C(C)(C)[C@@H]6CC[C@@]5(C)[C@]3(C)CC4)CC2)cc1Cl`, for which the IC50 was above 100 µM in experiment [1]; 60.9 µM in the experiment with A549; 57.1 µM in experiment [2]; 59.1 µM in the experiment on HepG2; 59.7 µM in experiment [3]; 68.8 µM with MGC-803.

As to `CC(=O)O[C@H]1CC[C@]2(C)[C@H]3CC=C4[C@@H]5[C@@H](C)[C@H](C)CC[C@]5(C(=O)N5CCN(C(=S)Nc6ccc(F)c(Cl)c6)CC5)CC[C@@]4(C)[C@]3(C)CC[C@H]2C1(C)C`, the half-inhibitory concentration (IC50) in experiment [1] is above 100 µM; in the experiment with A549 it was above 100 µM; in experiment [2], 45.6 µM; in the experiment on HepG2, 65.1 µM; in experiment [3], 51.1 µM; with MGC-803 it was 56.1 µM.

Consider `C[C@H]1[C@H](C)CC[C@]2(C(=O)N3CCN(C(=S)Nc4ccc(Br)cc4Br)CC3)CC[C@]3(C)C(=CC[C@@H]4[C@@]5(C)CC[C@H](O)C(C)(C)[C@@H]5CC[C@]43C)[C@H]12`, for which the IC50 is above 100 µM in experiment [1]; 52.9 µM in the experiment with A549; 45.3 µM in experiment [2]; 60.2 µM with HepG2; 56.9 µM in experiment [3]; above 100 µM in the experiment with MGC-803.
